Screens (PubChem)
Rows were chosen to be rich in hits. Some 1.9% of all compounds tested hit in one or more screens of this group.
Glyco luc inh: N-linked glycosylation inhibition; D54 ERlucT glycosylation luciferase reporter, 24 h; percent of 100 nM tunicamycin response; reporter increase, % at 12.5 µM; actives 0.23% (n = 360,000); AID 588692;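 active means mean luciferase reporter signal, scaled so untreated is 0 and the glycosylation-blocking control 100, at or above a set limit in every replicate; inconclusive means mean reaches the limit but not every replicate does; inactive means mean below the limit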;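 further: luciferase carries N-glycosylation sites so blocking glycosylation raises the light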
MsrA act: activates bovine MsrA enzyme | purified bovine MsrA, absorbance read-out | activation, % at 10.6 µM | actives 0.3% (n = 360,000) | AID 602163; in the data active means activation above about 7.5%
MsrA inhibitor: inhibitors of bovine MsrA. purified bovine MsrA, absorbance read-out. inhibition, % at 15.5 µM. actives 0.75% (n = 360,000); in the data active means inhibition above about 4.5%
UCH37 inh: inhibitors of human deubiquitinating enzyme UCH37; Q9Y5K5; purified proteasome/UCH37, Ub-AMC cleavage fluorescence; inhibition, % (concentration not given with the values); actives 0.33% (n = 330,000);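 active means mean inhibition over replicate wells above about 20%, limit read from the data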
Target sequence (Q9Y5K5 whole entry, looked up): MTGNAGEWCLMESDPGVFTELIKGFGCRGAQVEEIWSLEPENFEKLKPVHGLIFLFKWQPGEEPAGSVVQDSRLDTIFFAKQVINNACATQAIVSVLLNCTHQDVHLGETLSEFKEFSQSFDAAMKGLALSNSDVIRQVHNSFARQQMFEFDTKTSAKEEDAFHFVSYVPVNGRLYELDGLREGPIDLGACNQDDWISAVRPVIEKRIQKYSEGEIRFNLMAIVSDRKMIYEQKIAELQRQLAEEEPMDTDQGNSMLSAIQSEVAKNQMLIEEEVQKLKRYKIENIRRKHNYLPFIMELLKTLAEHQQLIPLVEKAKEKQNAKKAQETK
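assay system = human UCH37 enzyme supplied as purified proteasome complex | amount = proteasome at 0.15 nM in the dispensed enzyme solution | schedule = 30 min compound-proteasome preincubation then 25 min substrate reaction, room temperature | measured by = fluorescence, ex 355 nm, em 460 nm | benchmarks = no-proteasome wells (full inhibition) and compound-free wells (no inhibition)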
Vif imaging: blocks HIV Vif function | actives 0.35% (n = 340,000) | inhibition, % at 7.49 µM | AID 602346 | HEK293T cells, Vif self-association by quenched fluorescence, imaging, 24 h; in the data active means inhibition above about 50%, passing the limit was not always enough; inconclusive means no clear call, values can overlap the other calls; inactive means below about 31%
aDG glyco act: alpha-DG glycosylation activation; Pro5-aDG cells, alpha-DG glycosylation AlphaScreen (IIH6); 0% Pro5, 100% B10-LARGE cell signal; activation, % at 10 µM; actives 0.22% (n = 360,000); AID 624168;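 active means activation of at least 8% versus controls, or a plate z-score of at least 8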;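 further: Pro5 are CHO cells carrying HIG-tagged alpha-DG that lacks glycosylation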
MsrA activ conf: bovine methionine sulfoxide reductase A activation confirmed; actives 12% (n = 1,000); activation, % at 10.6 µM; purified bovine MsrA, absorbance read-out; shares compounds with MsrA act; AID 602270; in the data active means activation above about 4%;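 further: enzyme coupled to thioredoxin and thioredoxin reductase with NADPH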
Hits are given with their value; i = inactive; ? = inconclusive; nt = no result given.

SMILES	Glyco luc inh	MsrA act	MsrA inhibitor	UCH37 inh	Vif imaging	aDG glyco act	MsrA activ conf
O=C1C=C(Nc2cccnc2)c2ccccc2C1=O	i	i	i	nt	i	i	nt
CC(NC(=O)Cn1cccc1C(=O)c1ccccc1)c1ccccc1 (configuration not stated)	i	12	i	i	i	i	i
COc1ccc(C(=O)COc2ccc3c(C)cc(=O)oc3c2)cc1	i	i	i	i	i	i	nt
Fc1ccccc1C=NNc1ncnc2ccccc12	nt	nt	nt	i	nt	nt	nt
CCOc1cc(C=NNC(=O)CSc2nncn2C)ccc1OCc1cccc(C)c1	nt	nt	nt	i	nt	nt	nt
COc1ccc(-c2nc(=S)[nH][nH]2)cc1OC	i	10	i	i	i	i	i
O=[N+]([O-])c1cc(S(=O)(=O)C(F)(F)F)ccc1Sc1nc2ccccc2s1	i	i	i	i	i	i	nt
CCCC(=O)Nc1ccc(C(=O)COC(=O)C2=COCCO2)cc1	i	8.1	i	i	i	i	i
Cc1ccc(NC(=O)C(C)OC(=O)c2ccc(NC(=O)CC#N)cc2)cc1S(=O)(=O)N1CCOCC1 (configuration not stated)	i	9.5	i	i	i	i	i
CCOC(=O)C1=C(C)N(C)C(=O)NC1c1c(C)nn(-c2ccc(C)cc2)c1Cl (configuration not stated)	i	13	i	i	i	i	i
CS(=O)(=O)c1ccccc1C(=O)Nc1cc(Cl)ccc1-n1cncn1	i	i	i	i	i	i	nt
O=C(NN=Cc1cn(-c2ccccc2)nc1-c1cccnc1)c1ccccc1	nt	nt	nt	i	nt	nt	nt
Cc1ccc(NCc2nnc3n2CCCCC3)c(C)c1	i	8.2	i	i	nt	i	i
Cc1noc(C)c1NC(=O)N(C)C[C@H]1Oc2ccc(NC(=O)Nc3ccc(C(F)(F)F)cc3)cc2C(=O)N([C@H](C)CO)C[C@@H]1C	i	19	i	i	i	i	i
O=C(NCCN1CCCCC1)c1ccc2c(c1)OCCO2	i	10	i	i	i	i	i
C=CCN1c2ccccc2[C@]23C[C@@H](C(=O)OC)N(C(=O)CC(C)C)C2=NC(C(=O)OC)=C(C(=O)OC)[C@H]13	i	i	i	i	i	i	nt
COc1cc(-c2nc(=S)[nH][nH]2)cc(OC)c1OC	i	8.1	i	i	i	i	4.8
Cc1cc(Cl)cc2sc(=S)[nH]c12	i	8.2	i	i	i	i	i
C[C@]12c3[nH]c4cc(-c5ccco5)ccc4c3CCN1C(=O)[C@@H](CC(=O)NCCC1=CCCCC1)C[C@@H]2C(=O)N1CCCCC1	i	8.3	i	i	i	i	i
CC1CCCCN1c1nc2nonc2nc1N1CCCCC1C (configuration not stated)	i	i	i	i	i	i	nt
O=C(Nc1ccccc1Br)C1CCCN1S(=O)(=O)c1cccc2nsnc12 (configuration not stated)	i	15	i	i	i	i	i
COc1ccc(S(=O)(=O)NCc2ccc(C(=O)O)cc2)cc1	i	7.9	i	i	i	i	i
FC(F)Oc1ccccc1C=Nn1cnc2ccccc21	nt	nt	nt	i	nt	nt	nt
C=CCNC(=O)c1nc2ccccc2s1	i	9.6	i	i	?	i	i
CCCN(CCC)c1nc2ccccc2n2c(C)nnc12	i	i	i	i	i	i	nt
SMILES	Glyco luc inh	MsrA act	MsrA inhibitor	UCH37 inh	Vif imaging	aDG glyco act	MsrA activ conf
CCN1C(=O)/C(=C/c2cccs2)SC1=NS(=O)(=O)c1ccc(C)cc1	nt	nt	nt	i	nt	nt	nt
OCc1nc2ccccc2n1N=Cc1cccs1	nt	nt	nt	i	nt	nt	nt
COc1ccc(NC(=O)N(C)C[C@H]2OCCCC[C@@H](C)Oc3ccc(NC(=O)c4ccccc4)cc3C(=O)N([C@H](C)CO)C[C@@H]2C)cc1	i	11	i	nt	i	i	i
CCc1ccc(Nc2ccc(C(N)=O)cc2[N+](=O)[O-])cc1	i	i	i	i	i	i	nt
Fc1ccc(NC(=S)Nc2ccccc2N2CCOCC2)cc1Cl	i	9.7	i	i	i	i	i
CNC(=S)NN=Cc1cn(Cc2c(F)cccc2Cl)c2ccccc12	nt	nt	nt	i	nt	nt	nt
Cc1nc2c(cc1C(=O)NN=Cc1ccc(O)c(O)c1)c(=O)n(C)c(=O)n2C	nt	nt	nt	i	nt	nt	nt
